Assay results: ChEMBL document CHEMBL2202999, “Synthesis of bivalent lactosides and their activity as sensors for differences between lectins in inter- and intrafamily comparisons” (Bioorg Med Chem Lett, 2012)

What was measured:
Galectin-3 [1] = target: T1, Galectin-3 (Gallus gallus, UniProt A4GTP0); assay: Inhibition of binding of biotinylated chicken galectin-3 to surface immobilized asialofetuin by solid phase assay relative to free lactose
T1 sequence (A4GTP0 whole entry): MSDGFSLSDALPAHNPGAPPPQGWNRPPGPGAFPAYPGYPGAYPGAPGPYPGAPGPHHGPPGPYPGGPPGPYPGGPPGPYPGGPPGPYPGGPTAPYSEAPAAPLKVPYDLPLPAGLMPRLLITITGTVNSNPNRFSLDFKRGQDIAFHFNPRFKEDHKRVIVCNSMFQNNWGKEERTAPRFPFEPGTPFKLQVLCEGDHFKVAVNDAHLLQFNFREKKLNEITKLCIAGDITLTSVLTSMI
In short: (§1)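 Asialofetuin was adsorbed to microtiter wells at a constant coating amount, and its N-glycans served as ligand. Biotinylated lectin at a lectin-specific concentration was added with inhibitor. IC50 (mM) was normalized to lactose, and potency was expressed relative to free lactose. Assays were run in triplicate across up to five independent series.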

[2] = Inhibition of binding of biotinylated Viscum album agglutinin to surface immobilized asialofetuin by solid phase assay; in short: as §1
Galectin-3 [3] = target: T1, Galectin-3; assay: Inhibition of binding of biotinylated truncated chicken galectin-3 to surface immobilized asialofetuin by solid phase assay relative to free lactose
In short: (§2)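 Asialofetuin was adsorbed to microtiter wells at a constant coating amount, and its N-glycans served as ligand. Biotinylated lectin at a lectin-specific concentration was added with inhibitor. Assays were run in triplicate across up to five independent series.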

[4] = target: T2, Beta-galactoside-binding lectin (Gallus gallus, UniProt P07583); assay: Inhibition of binding of biotinylated chicken galectin-1B to surface immobilized asialofetuin by solid phase assay relative to free lactose; in short: as §1
T2 sequence (P07583 whole entry): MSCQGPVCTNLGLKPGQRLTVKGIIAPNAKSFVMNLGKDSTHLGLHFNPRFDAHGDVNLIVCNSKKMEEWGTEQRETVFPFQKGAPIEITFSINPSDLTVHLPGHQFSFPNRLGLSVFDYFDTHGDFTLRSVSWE

[5] = Inhibition of binding of biotinylated Viscum album agglutinin to surface immobilized asialofetuin by solid phase assay relative to free lactose; in short: as §2
[6] = Inhibition of binding of biotinylated chicken galectin-8N to surface immobilized asialofetuin by solid phase assay; parameters: species or system Gallus gallus; in short: as §1
Galectin-3 [7] = target: T1, Galectin-3; assay: Inhibition of binding of biotinylated truncated chicken galectin-3 to surface immobilized asialofetuin by solid phase assay; in short: as §2
[8] = Inhibition of binding of biotinylated chicken galectin-1A to surface immobilized asialofetuin by solid phase assay; parameters: species or system Gallus gallus; in short: as §1
[9] = Inhibition of binding of biotinylated chicken galectin-2 to surface immobilized asialofetuin by solid phase assay relative to free lactose; parameters: species or system Gallus gallus; in short: as §1
[10] = Inhibition of binding of biotinylated Erythrina crista-galli agglutinin to surface immobilized asialofetuin by solid phase assay relative to free lactose; in short: as §1
[11] = Inhibition of binding of biotinylated chicken galectin-8S to surface immobilized asialofetuin by solid phase assay relative to free lactose; parameters: species or system Gallus gallus; in short: as §1
[12] = Inhibition of binding of biotinylated chicken galectin-8L to surface immobilized asialofetuin by solid phase assay relative to free lactose; parameters: species or system Gallus gallus; in short: as §2
[13] = target: T2, Beta-galactoside-binding lectin; assay: Inhibition of binding of biotinylated chicken galectin-1B to surface immobilized asialofetuin by solid phase assay; in short: as §1
[14] = Inhibition of binding of biotinylated chicken galectin-8N to surface immobilized asialofetuin by solid phase assay relative to free lactose; parameters: species or system Gallus gallus; in short: as §1
[15] = Inhibition of binding of biotinylated chicken galectin-8L to surface immobilized asialofetuin by solid phase assay; parameters: species or system Gallus gallus; in short: as §1
Galectin-3 [16] = target: T1, Galectin-3; assay: Inhibition of binding of biotinylated chicken galectin-3 to surface immobilized asialofetuin by solid phase assay; in short: as §2
[17] = Inhibition of binding of biotinylated chicken galectin-1A to surface immobilized asialofetuin by solid phase assay relative to free lactose; parameters: species or system Gallus gallus; in short: as §1
[18] = Inhibition of binding of biotinylated chicken galectin-8S to surface immobilized asialofetuin by solid phase assay; parameters: species or system Gallus gallus; in short: as §1
[19] = Inhibition of binding of biotinylated chicken galectin-2 to surface immobilized asialofetuin by solid phase assay; parameters: species or system Gallus gallus; in short: as §1
[20] = Inhibition of binding of biotinylated Erythrina crista-galli agglutinin to surface immobilized asialofetuin by solid phase assay; in short: as §2
SW480 = assay: Inhibition of binding of biotinylated Erythrina crista-galli agglutinin to SW480 cells at 0.2 mM by cytofluorometry; type: cell-based
In short: (§3)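 Labeled lectin, with or without inhibitor, was incubated with aliquots of cell suspensions from the same passage: human SW480 colon adenocarcinoma cells for Erythrina agglutinin, CHO cells for the galectins. Binding was quantified by cytofluorometry as % positive cells and mean fluorescence intensity. Readings were normalized between a lectin-only control (100%) and a no-lectin background (0%). Runs were done in triplicate across at least three independent series.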

[21] = target: T3, Galectin-3 (Gallus gallus) (UniProt A4GTP0); assay: (§4) Inhibition of binding of biotinylated truncated chicken galectin-3 to CHO cells at 2 mM by cytofluorometry; type: cell-based; in short: as §3
T3 sequence (whole entry): T1 sequence (A4GTP0 whole entry)

CHO = assay: Inhibition of binding of biotinylated chicken galectin-8S to CHO cells at 1 mM by cytofluorometry; type: cell-based; settings: Gallus gallus; in short: as §3
[22] = target: T3, Galectin-3 (Gallus gallus); assay: (§5) Inhibition of binding of biotinylated chicken galectin-3 to CHO cells at 1 mM by cytofluorometry; type: cell-based; in short: as §3
[23] = target: T3, Galectin-3 (Gallus gallus); settings: CHO, 0.25 mM
[24] = target: Galectin-3 (Gallus gallus) (UniProt A4GTP0); assay: as §4; type: cell-based; in short: as §3; remark: listed apart in the source
[25] = target: Galectin-3 (Gallus gallus) (UniProt A4GTP0); assay: as §5; type: cell-based; in short: as §3; remark: listed apart in the source

| Compound | relative potency (Galectin-3 [1]) | IC50 [2] [µM] | IC50 (Galectin-3 [3]) [µM] | relative potency [4] | relative potency [5] | IC50 [6] [µM] | IC50 (Galectin-3 [7]) [µM] | IC50 [8] [µM] | relative potency [9] | relative potency [10] | IC50 [11] [µM] | IC50 [12] [µM] | IC50 [13] [µM] | relative potency [14] | IC50 [15] [µM] | IC50 (Galectin-3 [16]) [µM] | IC50 [18] [µM] | IC50 [19] [µM] | IC50 [20] [µM] | inhibition (SW480) [%] | other results |
| --- | --- | --- | --- | --- | --- | --- | --- | --- | --- | --- | --- | --- | --- | --- | --- | --- | --- | --- | --- | --- | --- |
| C=CC[C@@H]1O[C@@H](C(=O)NCc2ccc(CNC(=O)[C@H]3O[C@H](CC=C)[C@H](OCc4ccccc4)[C@@H](OCc4ccccc4)[C@@H]3OCc3cn([C@@H]4O[C@H](CO)[C@@H](O[C@@H]5O[C@H](CO)[C@H](O)[C@H](O)[C@H]5O)[C@H](O)[C@H]4O)nn3)cc2)[C@H](OCc2cn([C@@H]3O[C@H](CO)[C@@H](O[C@@H]4O[C@H](CO)[C@H](O)[C@H](O)[C@H]4O)[C@H](O)[C@H]3O)nn2)[C@@H](OCc2ccccc2)[C@@H]1OCc1ccccc1 | 78.6 | 1300 | 900 | 8.7 | 0.5 | 400 | 5000 | 1400 | 9.2 | 0.8 | 600 | 2100 | 460 | 4 | 2400 | 14 | 3000 | 650 | 1300 |  | relative potency [17]: 0.5 |
| O=C(/C=C/C(=O)N[C@@H]1O[C@H](CO)[C@@H](O[C@@H]2O[C@H](CO)[C@H](O)[C@H](O)[C@H]2O)[C@H](O)[C@H]1O)N[C@@H]1O[C@H](CO)[C@@H](O[C@@H]2O[C@H](CO)[C@H](O)[C@H](O)[C@H]2O)[C@H](O)[C@H]1O |  | 550 |  |  |  | 800 | 4200 | 360 |  |  | 700 |  | 1300 |  | 4500 | 600 | 2500 | 1400 | 1200 | 89 | inhibition [21]: 47%; inhibition (CHO): 70%; inhibition [22]: 45% |
| OC[C@H]1O[C@@H](O[C@H]2[C@H](O)[C@@H](O)[C@H](n3cc(-c4ccc(-c5cn([C@@H]6O[C@H](CO)[C@@H](O[C@@H]7O[C@H](CO)[C@H](O)[C@H](O)[C@H]7O)[C@H](O)[C@H]6O)nn5)cc4)nn3)O[C@@H]2CO)[C@H](O)[C@@H](O)[C@H]1O | 15.7 | 130 | 1500 | 2.7 | 4.6 | 500 | 3100 | 220 | 5 | 1.8 | 2600 | 2800 | 1500 | 3.2 | 1800 | 70 | 700 | 1200 | 600 | 85 | inhibition [21]: 44%; inhibition (CHO): 34%; inhibition [23]: 39%; relative potency [17]: 2.3 |
| O=C1NCc2ccc(cc2)CNC(=O)[C@@H]2O[C@@H](C/C=C/C[C@H]3O[C@H]1[C@@H](OCc1cn([C@@H]4O[C@H](CO)[C@@H](O[C@@H]5O[C@H](CO)[C@H](O)[C@H](O)[C@H]5O)[C@H](O)[C@H]4O)nn1)[C@H](OCc1ccccc1)[C@H]3OCc1ccccc1)[C@@H](OCc1ccccc1)[C@H](OCc1ccccc1)[C@H]2OCc1cn([C@@H]2O[C@H](CO)[C@@H](O[C@@H]3O[C@H](CO)[C@H](O)[C@H](O)[C@H]3O)[C@H](O)[C@H]2O)nn1 | 13.8 | 240 | 800 | 6.7 | 2.5 | 300 | 5300 | 1600 | 8.6 | 1.4 | 4500 | 8300 | 600 | 5.3 | 600 | 80 | 400 | 700 | 800 | 88 | relative potency [17]: 0.3 |
| LACTOSE, ANHYDROUS [listing 1 of 2 here] |  | 600 |  |  |  | 1600 |  | 500 |  |  |  |  |  |  | 5000 |  | 1800 | 6000 |  |  |  |
| LACTOSE, ANHYDROUS [listing 2 of 2 here] |  |  |  |  |  |  |  |  |  |  |  |  |  |  |  |  |  |  |  | 86 | inhibition [24]: 67%; inhibition (CHO): 39%; inhibition [25]: 75% |
